Compound activity from PubChem BioAssay.
STK33 inh – inhibitors of purified STK33 kinase, primary screen, biochemical, ADP-Glo luminescence, homogeneous, cell-free. MBP phosphorylation. Serine/threonine-protein kinase 33 (Homo sapiens), Q9BYT3. inhibition, % at 10 µM. 320,000 tested, 0.073% active;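 active means inhibition at or above 25%, using the most active replicate where run in duplicate; inactive means inhibition below 25%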
DYRK1A inh – rat Dyrk1A kinase inhibitors, primary screen, biochemical, single point, plate reader | Dual specificity tyrosine-phosphorylation-regulated kinase 1A (Rattus norvegicus), Q63470 | ADP-Glo luminescence, NFATc1 peptide | inhibition, % at 12.5 µM | 310,000 tested, 0.43% active; in the data active means inhibition above about 50%
GSK3 alpha inh – blockers of GSK3A enzyme activity – biochemical, luminescence, cell-free homogeneous, HTS, primary screen. 320,000 tested, 0.1% active. Glycogen synthase kinase-3 alpha (Homo sapiens), P49840. GSK-3 alpha kinase, ADP-Glo luminescence, 60 min. inhibition, % at 10 µM;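 active means more than half of replicates show inhibition above 20%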;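 further: GST-tagged GSK-3 alpha with peptide substrate and 25 µM ATP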
GSK3B inh – human GSK3beta kinase inhibitors, primary screen, biochemical, cell-free homogeneous, HTS; GST-GSK3beta kinase, ADP-Glo luminescence, 60 min; stronger effect = lower value; activity score (negative = inhibition), % at 10 µM; 300,000 tested, 0.038% active; AID 2097, 2009;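 active means more than half of replicate wells score below -50%, meaning over 50% inhibition versus plate controls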
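Assay system: GST-tagged human GSK3beta kinase, cell-free; Input: 1.6 ng GSK3beta; Medium: Tris/MgCl2 kinase buffer; Timing: 60 min enzyme reaction, room temperature; Signal: ADP-Glo luminescence quantifying ADP generated by kinase; Evaluation: score relative to plate controls; Benchmarks: DMSO neutral wells and GW8510 at 20 µM as positive.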
CDK5 p35 inh – inhibitors of human CDK5/p35 kinase, primary screen, biochemical, single concentration. Cyclin-dependent kinase 5 (Homo sapiens) + Cyclin-dependent kinase 5 activator 1 (Homo …. Recombinant CDK5/p35, ADP-Glo luminescence, 60 min. inhibition, % at 10 µM. 330,000 tested, 0.01% active;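 active means highest replicate inhibition of at least 50% and at least 75% of replicates reaching 50%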
Target sequence (Q00535 whole entry, looked up): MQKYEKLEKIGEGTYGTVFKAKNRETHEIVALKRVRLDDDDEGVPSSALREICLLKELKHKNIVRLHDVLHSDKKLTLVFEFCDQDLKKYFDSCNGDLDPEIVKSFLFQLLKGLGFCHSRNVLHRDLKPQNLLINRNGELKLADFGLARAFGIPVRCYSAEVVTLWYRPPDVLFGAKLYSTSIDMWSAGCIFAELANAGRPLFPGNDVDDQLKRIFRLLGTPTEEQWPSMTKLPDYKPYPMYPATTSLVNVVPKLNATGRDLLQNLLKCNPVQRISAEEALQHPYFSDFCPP
Target sequence (Q15078 whole entry, looked up): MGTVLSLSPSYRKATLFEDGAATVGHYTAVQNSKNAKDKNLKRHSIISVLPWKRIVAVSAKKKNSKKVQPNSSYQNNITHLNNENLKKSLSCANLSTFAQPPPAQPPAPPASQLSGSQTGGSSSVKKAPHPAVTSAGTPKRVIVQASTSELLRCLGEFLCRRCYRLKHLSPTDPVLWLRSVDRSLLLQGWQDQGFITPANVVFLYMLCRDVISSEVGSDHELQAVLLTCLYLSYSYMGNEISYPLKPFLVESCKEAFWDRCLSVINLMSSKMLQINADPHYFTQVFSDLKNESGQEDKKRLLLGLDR
ADP-Glo artifact – ADP-Glo luciferase interference without Dyrk1A, dose response, artefact control for Dyrk1A inhibitor project, biochemical, luminescence, cherry-pick, set 02 | shares compounds with DYRK1A inh | ADP-Glo luciferase artifact assay, no Dyrk1A | AC50, µM (doses to about 12 µM) | 1,300 tested, under 10 active | AID 588348, 2011;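 active means fitted half-maximal dose AC50 no more than ten times the top valid tested dose, with luminescence dropping as dose rises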
Hits are given with their value; - = inactive; . = not tested or not shown. The full list was thinned out, with hits kept by preference.

SMILES | STK33 inh | DYRK1A inh | GSK3 alpha inh | GSK3B inh | CDK5 p35 inh | ADP-Glo artifact
O=C(O)c1cccc(-c2ccc(/C=N/Nc3ccc([N+](=O)[O-])cc3)o2)c1 | - | 60 | - | - | - | -
c1coc(CNc2nc(-c3cccs3)cs2)c1 | - | - | - | - | - | .
COc1ccc2c(Cl)c(C(=O)N/N=C/c3ccc4c(c3)OCO4)sc2c1 | - | - | - | - | - | .
O=C(NN=Cc1cc(=O)[nH]c(=O)[nH]1)c1ccncc1 | . | . | . | . | - | .
CCN1C(=N)N(c2ccccc2)C(=O)C(CC)(CC)C1=O | . | - | . | . | - | .
Cc1ccc(CC2(c3ccccc3)NC(=O)NC2=O)cc1 (stereo unspecified) | . | . | . | . | - | .
Cc1ccc(Nc2cc(C)c3c(O)cccc3n2)cc1C | - | - | - | - | - | .
CNc1nc(SC)nc2ccsc12 | - | - | - | - | - | .
Nc1nc(N)c2c(ccc3nccc32)[nH]1 | - | 55 | - | - | - | -
COc1ccc2c(c1)CCc1sc(NC(=O)c3ccco3)nc1-2 | - | 67.5 | - | - | - | -
Cc1cccc(OCC(=O)Nc2nc3ccc([N+](=O)[O-])cc3s2)c1C | - | - | - | - | - | .
COc1ccc2c(Cl)c(C(=O)N/N=C3\CCCC(=O)C3)sc2c1 | - | 81 | - | - | - | -
Cc1nnc(SCCn2c(N3CCC(Cc4ccccc4)CC3)nc3c2c(=O)[nH]c(=O)n3C)s1 | - | . | - | - | . | .
Cc1ccc(CNC(=O)c2cc3c(=O)n(C)c4ccccc4c3n2C)o1 | - | 62.4 | . | - | - | -
O=C(Nc1ccc(Cl)cc1)c1csc(-c2ccccc2)n1 | - | - | - | - | - | .
COc1cccc(-c2nnc3n2N=C(C(C)(C)C)CS3)c1 | - | 79.3 | . | - | - | -
CC1CCc2sc(NC(=O)c3ccc(N4C(=O)CCC4=O)cc3)c(C(N)=O)c2C1 (stereo unspecified) | - | - | - | - | - | .
C=CCSc1nc(NC)c2sccc2n1 | - | 58 | - | - | - | -
Cc1ccc2nc3n(c(=O)c2c1)-c1ccc(Cl)cc1C(=O)NC3CC(C)C (stereo unspecified) | - | . | - | . | . | .
CCN1CCN(c2ccc(S(=O)(=O)N3CCOCC3)cc2NC(=O)CC(NC(C)=O)c2ccccc2)CC1 (stereo unspecified) | . | . | . | . | - | .
C[C@@H]1O[C@@H](O[C@H]2[C@H](O)[C@@H](O)[C@H](Oc3c(-c4ccc(O)cc4)oc4cc(O)cc(O)c4c3=O)O[C@@H]2CO)[C@H](O)[C@H](O)[C@H]1O | - | - | - | . | - | .
Oc1ccc(/C=N/n2c(C3CCCCC3)n[nH]c2=S)c(O)c1 | - | 82.7 | - | - | - | -
CNC(=O)CN1C(=O)c2cccc3cccc1c23 | - | - | . | - | - | .
O=C(Nc1nc2c(Cl)ccc(Cl)c2s1)C1CC1 | - | - | - | - | - | .
COc1ccc2c(c1)CCc1cn[nH]c1-2 | - | 50.5 | - | - | - | -
SMILES | STK33 inh | DYRK1A inh | GSK3 alpha inh | GSK3B inh | CDK5 p35 inh | ADP-Glo artifact
O=C1C=C(c2ccc3c(c2)OCO3)CCC1 | - | 66.1 | - | - | - | -
COc1ccc(/C=C2\SC(=O)NC2=S)cc1OC | . | 58 | . | - | - | -
C=C1[C@@H](O)[C@H](Cc2ccccc2)N(Cc2ccccc2Br)S1(=O)=O | . | - | . | . | - | .
CCOC(=O)Nc1cc(N)ncn1 | . | - | . | . | - | .
Cc1cc(=O)oc2ccc(OC(=O)c3cccc(S(=O)(=O)N4CCOCC4)c3)cc12 | - | 54 | - | - | - | -
S=c1[nH]cc(-c2ccc(Cl)cc2)n1Cc1ccccc1 | - | 55 | - | - | - | -
CCC[C@H](CN[C@@H](CNC)[C@H](C)CC)NCCc1cc(C(F)(F)F)cc(C(F)(F)F)c1 | - | - | - | - | - | .
O=C(Cc1ccccc1Cl)c1ccccc1 | . | - | . | . | - | .
COc1c2c(cc3oc(=O)ccc13)OC(C)(C)C=C2 | - | - | - | - | - | .
Nc1ccc(C(=O)NN2C(=O)[C@H](Cl)C2c2ccc(Cl)cc2)cc1 (stereo partly specified) | . | . | . | . | - | .
CC(C)n1cc2c(N)ncnc2n1 | . | - | . | . | - | .
CC(/C=C/c1ccc(O)cc1)=N/O | - | 89 | - | - | - | -
O=C(Nc1cccc(-c2nn[nH]n2)c1)c1ccc(Cl)s1 | - | 76 | - | - | - | -
Cn1c(C(=O)N2CCCC2)cc2c(=O)n(C)c3ccccc3c21 | . | 75.0 | . | . | - | -
CC(/C=C/c1ccccc1)=N/O | - | - | - | - | - | .
COc1cccc(Nc2ncnc3ccccc23)c1 | - | 73.3 | - | - | - | -
Nc1ccc(S(=O)(=O)NN=Cc2ccccc2[N+](=O)[O-])cc1 | . | - | . | . | - | .
O=c1nc2n(c3sc4c(c13)CCCC4)C(CBr)CS2 (stereo unspecified) | - | 51 | - | - | - | -
CC(=O)NC12CC3CC(C1)CC(C(=O)Nc1nc4ccc(F)cc4s1)(C3)C2 | - | 78.6 | - | - | - | -
C[C@@H]1O[C@@H](OC[C@@H]2O[C@H](Oc3c(-c4ccc(O)cc4)oc4cc(O)cc(O)c4c3=O)[C@@H](O)[C@H](O)[C@H]2O)[C@H](O)[C@H](O)[C@H]1O | - | 72 | - | . | - | -
CN(C(=O)c1ccc(NC(=O)Cc2cccc(NC(=O)C3CCCN(C(=O)C4CC4)C3)c2)cc1)C1CC1 (stereo unspecified) | . | - | . | . | - | .
COc1cccc(OCCOc2ccc(/C=C3/SC(=S)NC3=O)cc2)c1 | - | - | - | - | - | .
O=C1c2ccccc2C(=O)C1c1ccccn1 | 35 | 61 | - | - | - | -
COc1ccccc1C1CCN(C(=O)C2CCCCC2)CC1 | - | - | - | - | - | .
COC1=CC(=O)c2c(ccc3ncnc(N)c23)C1=O | . | 51.3 | . | . | - | -
SMILES | STK33 inh | DYRK1A inh | GSK3 alpha inh | GSK3B inh | CDK5 p35 inh | ADP-Glo artifact
O=C(Nc1cccnc1)c1ccc(Br)s1 | - | - | - | - | - | .
COc1cc(/C=c2\s/c(=C\C(=O)C(C)(C)C)[nH]c2=O)cc(OC)c1OC | - | - | - | - | - | .
CC[C@@H](C)[C@H](CNC)NC[C@@H](Cc1cccc2ccccc12)NCCc1cccc(C(F)(F)F)c1 | - | 54.5 | - | - | - | -
O=C(O)c1[nH]c2ccc(Br)cc2c1CCN1C(=O)c2cccc([N+](=O)[O-])c2C1=O | - | 51.4 | - | - | - | -
CN1CCN(C2=C(Cl)C(=O)c3ccccc3C2=O)CC1 | . | 56.5 | . | . | - | -
Nc1cc2c(cc1Br)-c1c(C(=O)O)cccc1C2O (stereo unspecified) | . | - | . | . | - | .
CN1CCN(c2cc3c(c4c2[nH]c2ccccc24)C(=O)CC(C)(C)C3)CC1 | - | 56 | - | - | - | -
CC(C)CC(NC(=O)C1CCC(C)CC1)C(=O)Nc1ccc2c(c1)OCCO2 (stereo unspecified) | - | 56 | - | - | - | -
O=C1NC[C@H](Cc2ccccc2)N(C[C@H]2CCCN2C[C@H](Cc2ccc(O)cc2)N2C[C@H](Cc3ccc(O)cc3)N(CC3CCCCCC3)C(=O)C2=O)C1=O | . | . | . | . | - | .
C=C1C(=O)c2sccc2C(c2ccc(OC)c(OC)c2)C1COC(C)=O (stereo unspecified) | . | . | . | . | - | .
